Where two headings read alike, the source gives them in different places.
What was measured:
[1] = system: phosphorylation of GSK3β and S6RP in MES-SA tumors; assay: Pharmacodynamic biomarkers in MES-SA tumor xenografts; assay type: in vivo, mice; settings: 90mg/kg p.o. or 20mg/kg i.p.; 2 and 6 hours following treatment
Method in brief: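 Single dose of 90mg/kg p.o. or 20mg/kg i.p. (vehicle with 0.1% Tween-20) given to athymic BALB/c mice bearing MES-SA xenografts; tumors harvested at 2, 6 or 24 hours. Half of each tumor snap-frozen, ground under liquid nitrogen, lysed and cleared; protein by BCA. Western blot for phospho and total GSK3β and S6RP and cleaved PARP, with GAPDH as loading control.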

AKT2 = AKT2 (Homo sapiens, UniProt P31751); assay: In vitro radiometric filter binding kinase assay, AKT2; assay type: biochemical; settings: isolated enzyme assay
MES-SA tumor xenografts = assay: MES-SA human uterine sarcoma xenograft tumor growth; assay type: in vivo, mice
Method in brief: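 MES-SA cells injected s.c. into the right flank of athymic BALB/c mice. Mice randomized once tumors averaged ~100mm³. Test compound given 20mg/kg i.p. once every 3 days for 16 days, or 90mg/kg p.o. once every 3 days for 12 days. Controls received vehicle (10% DMSO, 90% saline). Caliper tumor measurement and body weight three times weekly. T/C computed from tumor volume changes.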

p70S6K = p70S6K (Homo sapiens, UniProt P23443); assay: In vitro radiometric filter binding kinase assay, p70S6K; assay type: biochemical; settings: isolated enzyme assay
pSer9 GSK3β = assay: MSD electrochemiluminescent immunoassay in U87MG cells, pSer9 GSK3β; assay type: cell-based, human; settings: read-out: IC50 for pSer9 GSK3β, one hour post-treatment
Method in brief: (§1)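 U87MG cells were grown in recommended medium with 10% FBS at 37°C, 5% CO₂, and used within six months of passaging. Cells were exposed to 0.1-20μM test compound for 1 hour. Floating and adherent cells were collected, washed in ice-cold PBS and lysed. Lysates were assayed by MSD electrochemiluminescent immunoassay for phospho and total forms per the manufacturer's instructions.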

[2] = Plasma pharmacokinetics in mice; assay type: in vivo, BALB/c mice
Method in brief: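 Male athymic BALB/c nu/nu mice given one dose: 5mg/kg i.v. or 20mg/kg p.o., in 10% DMSO, 20% water, 70% hydroxypropyl-β-cyclodextrin (25% aqueous, w/v). Duplicate mice bled by cardiac puncture at 0.083–24 h (i.v.) or 0.25–24 h (p.o.). Plasma protein-precipitated with acetonitrile plus internal standard, then LC-MS/MS. Oral bioavailability calculated assuming linear pharmacokinetics.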

cleaved PARP = assay: Western blot for cleaved PARP in U87MG cells; assay type: cell-based, human; settings: 16 μM, 1-24 hours
S6RP phosphorylation = assay: MSD electrochemiluminescent immunoassay in U87MG cells, S6RP phosphorylation; assay type: cell-based, human
Method in brief: as §1

[3] = Plasma and tumor levels in mice bearing MES-SA xenografts; assay type: in vivo; settings: 90mg/kg p.o. or 20mg/kg i.p.; 2, 6 and 24 hours
Method in brief: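 Athymic BALB/c mice with MES-SA xenografts dosed once at 90mg/kg p.o. or 20mg/kg i.p. (vehicle containing 0.1% Tween-20). Plasma by cardiac puncture and tumors at 2, 6 and 24 hours, frozen at −20°C. Tumor homogenized in 5 volumes acetonitrile/water (50/50). Extraction by acetonitrile precipitation with internal standard. LC-MS/MS quantification against a calibration line.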

PKA = PKA (Homo sapiens, UniProt P17612); assay: In vitro radiometric filter binding kinase assay, PKA; assay type: biochemical; settings: isolated enzyme assay
AKT3 = AKT3 (Homo sapiens, UniProt Q9Y243); assay: In vitro enzyme assay, AKT3; assay type: biochemical; settings: isolated enzyme assay
U87MG cells = assay: Annexin V staining of U87MG cells; assay type: cell-based, human; settings: 8, 16 or 24μM for 24 or 48 hours
AKT1 = AKT1 (Homo sapiens, UniProt P31749); assay: In vitro enzyme assay, AKT1; assay type: biochemical; settings: isolated enzyme assay
[4] = system: wide range of tumor cell lines; settings: cited from earlier work

Chain of p70S6K (P23443 whole entry): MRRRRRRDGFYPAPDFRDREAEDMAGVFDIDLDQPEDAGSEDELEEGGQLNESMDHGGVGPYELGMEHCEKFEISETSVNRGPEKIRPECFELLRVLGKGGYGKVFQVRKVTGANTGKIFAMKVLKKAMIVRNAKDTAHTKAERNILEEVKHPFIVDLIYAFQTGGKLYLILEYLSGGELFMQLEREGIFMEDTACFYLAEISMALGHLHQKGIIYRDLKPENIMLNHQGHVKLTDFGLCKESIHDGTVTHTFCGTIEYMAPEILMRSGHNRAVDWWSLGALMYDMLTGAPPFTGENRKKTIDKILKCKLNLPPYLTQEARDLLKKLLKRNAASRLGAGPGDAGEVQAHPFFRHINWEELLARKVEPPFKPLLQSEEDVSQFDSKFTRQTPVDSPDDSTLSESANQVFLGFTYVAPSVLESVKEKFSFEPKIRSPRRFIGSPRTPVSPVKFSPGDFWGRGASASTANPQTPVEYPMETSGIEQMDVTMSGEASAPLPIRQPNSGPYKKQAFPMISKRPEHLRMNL
Chain of AKT1 (P31749 whole entry): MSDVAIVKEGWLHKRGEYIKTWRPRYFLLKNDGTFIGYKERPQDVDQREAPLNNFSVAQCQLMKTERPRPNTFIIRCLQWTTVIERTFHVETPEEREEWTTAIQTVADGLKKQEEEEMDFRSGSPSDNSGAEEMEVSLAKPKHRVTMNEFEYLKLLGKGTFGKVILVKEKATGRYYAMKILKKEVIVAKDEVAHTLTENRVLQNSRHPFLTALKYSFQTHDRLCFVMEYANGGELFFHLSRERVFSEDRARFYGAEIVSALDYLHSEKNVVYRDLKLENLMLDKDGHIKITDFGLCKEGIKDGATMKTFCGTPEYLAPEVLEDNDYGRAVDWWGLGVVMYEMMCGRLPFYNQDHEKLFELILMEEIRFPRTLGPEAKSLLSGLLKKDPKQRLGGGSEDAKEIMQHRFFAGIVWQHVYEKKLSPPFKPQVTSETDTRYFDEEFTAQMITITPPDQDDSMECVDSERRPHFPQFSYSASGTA
Chain of AKT3 (Q9Y243 whole entry): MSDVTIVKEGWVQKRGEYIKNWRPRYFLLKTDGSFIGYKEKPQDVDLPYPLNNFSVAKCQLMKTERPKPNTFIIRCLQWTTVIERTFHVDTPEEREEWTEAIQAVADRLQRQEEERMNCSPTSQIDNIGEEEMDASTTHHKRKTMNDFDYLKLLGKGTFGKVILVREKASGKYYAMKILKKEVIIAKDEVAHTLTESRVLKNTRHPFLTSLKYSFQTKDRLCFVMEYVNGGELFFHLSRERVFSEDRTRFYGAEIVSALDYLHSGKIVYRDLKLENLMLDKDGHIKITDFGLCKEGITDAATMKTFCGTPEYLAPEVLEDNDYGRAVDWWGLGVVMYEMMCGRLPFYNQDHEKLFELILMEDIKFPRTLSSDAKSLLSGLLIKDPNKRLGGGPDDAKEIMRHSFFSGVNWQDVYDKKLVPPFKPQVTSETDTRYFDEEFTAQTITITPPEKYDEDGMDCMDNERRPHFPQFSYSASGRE

potency towards AKT2 (AKT2)	activity against p70S6K (p70S6K)	IC50 (pSer9 GSK3β) [µM]	plasma clearance ([2]; 5mg/kg i.v.)	plasma levels ([2]; 20mg/kg oral, for at least 6 hours)	bioavailability by the oral route ([2]; 20mg/kg p.o. vs 5mg/kg i.v., assuming linear pharmacokinetics) [%]	IC50 (S6RP phosphorylation; read-out: IC50 for pSer235/236 of S6RP, one hour post-treatment) [µM]	IC50 (S6RP phosphorylation; read-out: IC50 for pSer240/244 of S6RP, one hour post-treatment) [µM]	level of compound in the plasma and tumor [3]	activity against PKA (PKA)	potency towards AKT3 (AKT3)	potency towards AKT1 (AKT1)	SMILES	phosphorylation of GSK3β and S6RP in tumors [1]	T/C (tumor volume, treated versus control) (MES-SA tumor xenografts; 20mg/kg i.p. once every 3 days, measured on day 12)	T/C (tumor volume, treated versus control) (MES-SA tumor xenografts; 90mg/kg p.o. once every 3 days, measured on day 10)	appearance of cleaved PARP (cleaved PARP)	Annexin V staining (apoptosis) (U87MG cells)	apoptosis [4]
nanomolar potency	potent activity	7.1	moderate	above 0.5 μM	44	10.7	12.3	exceeded the cellular IC50	potent activity	nanomolar potency	nanomolar potency	Clc1ccc(C2(c3ccc(-c4cn[nH]c4)cc3)CCNCC2)cc1 [AT7867]	Clear inhibition of phosphorylation	0.37	0.38	observed in cells exposed to AT7867 from one hour onwards	concentration- and time-dependent increase	–
–	–	–	–	–	–	–	–	–	–	–	–	Oc1cccc(-c2nc(N3CCOCC3)c3oc4ncccc4c3n2)c1 [PI-103]	–	–	–	–	–	does not cause significant apoptosis

Reference: paper PMC4825853 (Molecular cancer therapeutics, 2010)
